Series [1] concerns Rattus norvegicus. Briefly: Drug metabolism in po or iv dosed bile-duct cannulated rat assessed as glutathione conjugation by HPLC-MS analysis. In kind it is ADME, organism-based. Particulars: in vivo.
The target of series [2] is Macrophage metalloelastase (Homo sapiens, UniProt P39900). The series is described as follows: Inhibition of human MMP12 using Mca-PQGL-(3-[2, 4-dinitrophenyl]-L-2, 3-diaminopropionyl)-AR-OH as substrate after 2 to 4 hrs by fluorescence assay.
The test system of series [3] is Rattus norvegicus. Briefly: Antiarthritic activity in MIA-induced osteoarthritis Lewis rat model assessed as decrease in aggrecan degradation products by measuring ARGNV levels in synovial fluid at 30 mg/kg, po bid starting on day 3 post MIA induction measured at 4 hrs post single oral dose on day 7 by ELISA relative to control. The format is functional. On the set-up: scale not given: the % may be the effect or the level left. In outline:
(§1)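 Male Lewis rats aged 7-8 weeks received 3 mg freshly prepared MIA (sodium salt) in 0.9% saline intra-articularly into the right knee on day 0, with saline alone in the left knee. Inhibitor or vehicle (1% hydroxyethyl cellulose, 0.25% Tween 80, 0.05% antifoam) was given PO BID from day 3, with a single dose on day 7. Knees were saline-lavaged 4 h later, and aggrecan fragments were quantified by ELISA.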
For orientation: ELISA stands for enzyme-linked immunosorbent assay.

Series [4] in a line: Cmax in rat at 1 mg/kg, iv. The format is ADME, organism-based. On the set-up: dose 1 mg/kg, route intravenous. Particulars: in vivo.
Series [5] can be described thus: Half life in rat at 10 mg/kg, po. The format is ADME, organism-based. The conditions noted are these: in vivo.
A short description of series [6]: Cmax in rat at 10 mg/kg, po. In kind it is ADME, organism-based. More on the design: dose 10 mg/kg, route oral. The conditions noted are these: in vivo.
The nature of series [7]: Plasma concentration in rat at 1 mg/kg, iv measured at 12 hrs post dose. In kind it is ADME, organism-based.
A short description of series [8]: Oral bioavailability in rat at 10 mg/kg. The format is ADME, organism-based. Particulars: in vivo.
Series [9] is described as follows: Plasma concentration in rat at 10 mg/kg, po measured at 12 hrs post dose. In kind it is ADME, organism-based.
A short description of series [10]: AUC (0 to 24 hrs) in rat at 1 mg/kg, iv. The format is ADME, organism-based. More on the design: time < 24 hr, dose 1 mg/kg, route intravenous. The conditions noted are these: in vivo. The gist of the method: (§2)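 Rat plasma pharmacokinetics after IV dosing at 1 mg/kg or oral dosing at 10 mg/kg. Plasma concentrations were followed to 24 h.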
Series [11] is described as follows: Tmax in rat at 10 mg/kg, po. In kind it is ADME, organism-based. The conditions noted are these: in vivo.
For series [12], the system named is Rattus norvegicus. The series is described as follows: Antiarthritic activity in MIA-induced osteoarthritis Lewis rat model assessed as decrease in aggrecan degradation products by measuring ARGNV levels in synovial fluid at 75 mg/kg, po bid starting on day 3 post MIA induction measured at 4 hrs post single oral dose on day 7 by ELISA relative to control. The format is functional. On the set-up: scale not given: the % may be the effect or the level left. The gist of the method: as §1

Another series has as its target Stromelysin-1 (Homo sapiens, UniProt P08254). The series is described as follows: Inhibition of human MMP3 using Mca-PQGL-(3-[2, 4-dinitrophenyl]-L-2, 3-diaminopropionyl)-AR-OH as substrate after 2 to 4 hrs by fluorescence assay.
A short description of series [13]: AUC (0 to 24 hrs) in rat at 10 mg/kg, po. In kind it is ADME, organism-based. On the set-up: dose 10 mg/kg, time < 24 hr, route oral. Particulars: in vivo. In outline: as §2
Series [14] can be described thus: Half life in rat at 1 mg/kg, iv. In kind it is ADME, organism-based. Particulars: in vivo.
For series [15], the system named is Rattus norvegicus. The series is described as follows: Antiarthritic activity in MIA-induced osteoarthritis Lewis rat model assessed as decrease in aggrecan degradation products by measuring ARGNV levels in synovial fluid at 10 mg/kg, po bid starting on day 3 post MIA induction measured at 4 hrs post single oral dose on day 7 by ELISA relative to control. The format is functional. More on the design: scale not given: the % may be the effect or the level left. The gist of the method: as §1

Series [16] can be described thus: Volume of distribution in rat at 1 mg/kg, iv. In kind it is ADME, organism-based. The conditions noted are these: in vivo.
Series [17] can be described thus: Clearance in rat at 1 mg/kg, iv. The conditions noted are these: in vivo. In kind it is ADME, organism-based.
Another series concerns the target Collagenase 3 (Homo sapiens, UniProt P45452). Briefly: Inhibition of human MMP13 using Mca-PQGL-(3-[2, 4-dinitrophenyl]-L-2, 3-diaminopropionyl)-AR-OH as substrate after 2 to 4 hrs by fluorescence assay.
The target in series [18] is T1, A disintegrin and metalloproteinase with thrombospondin motifs 5 (Homo sapiens, UniProt Q9UNA0).
T1 sequence (Q9UNA0 whole entry): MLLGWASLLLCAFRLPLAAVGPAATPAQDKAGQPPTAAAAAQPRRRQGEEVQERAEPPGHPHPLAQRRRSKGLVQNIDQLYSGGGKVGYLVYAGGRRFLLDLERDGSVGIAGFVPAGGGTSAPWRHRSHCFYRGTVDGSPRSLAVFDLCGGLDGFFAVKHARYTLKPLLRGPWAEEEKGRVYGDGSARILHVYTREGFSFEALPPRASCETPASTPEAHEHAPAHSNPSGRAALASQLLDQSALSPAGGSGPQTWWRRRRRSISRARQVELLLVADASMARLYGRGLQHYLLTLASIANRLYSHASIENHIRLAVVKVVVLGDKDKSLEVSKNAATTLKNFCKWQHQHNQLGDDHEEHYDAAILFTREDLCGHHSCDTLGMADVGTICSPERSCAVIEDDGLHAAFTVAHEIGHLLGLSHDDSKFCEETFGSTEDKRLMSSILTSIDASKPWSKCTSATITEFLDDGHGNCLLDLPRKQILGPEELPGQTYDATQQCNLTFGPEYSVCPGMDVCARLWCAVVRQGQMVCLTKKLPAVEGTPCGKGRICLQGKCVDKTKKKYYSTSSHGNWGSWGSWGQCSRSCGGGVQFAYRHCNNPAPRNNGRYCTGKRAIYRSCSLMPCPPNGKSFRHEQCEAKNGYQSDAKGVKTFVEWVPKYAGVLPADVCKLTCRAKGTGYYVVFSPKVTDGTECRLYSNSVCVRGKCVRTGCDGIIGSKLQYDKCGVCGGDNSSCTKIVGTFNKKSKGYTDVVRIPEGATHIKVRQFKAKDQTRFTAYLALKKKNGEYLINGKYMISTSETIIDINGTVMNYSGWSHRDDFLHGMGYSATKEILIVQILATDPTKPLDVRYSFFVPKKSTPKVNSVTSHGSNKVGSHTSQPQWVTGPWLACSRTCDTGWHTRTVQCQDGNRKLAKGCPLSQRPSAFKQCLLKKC
The series is described as follows: Inhibition of human ADAMTS5 using VQTVTWPDMELPLPRNITEGEARGSVILTVKPIFEVSPSPLKG peptide as substrate after 3 hrs by Alphascreen assay.

Series [19] has as its target T2, A disintegrin and metalloproteinase with thrombospondin motifs 4 (Homo sapiens, UniProt O75173).
T2 sequence (O75173 whole entry): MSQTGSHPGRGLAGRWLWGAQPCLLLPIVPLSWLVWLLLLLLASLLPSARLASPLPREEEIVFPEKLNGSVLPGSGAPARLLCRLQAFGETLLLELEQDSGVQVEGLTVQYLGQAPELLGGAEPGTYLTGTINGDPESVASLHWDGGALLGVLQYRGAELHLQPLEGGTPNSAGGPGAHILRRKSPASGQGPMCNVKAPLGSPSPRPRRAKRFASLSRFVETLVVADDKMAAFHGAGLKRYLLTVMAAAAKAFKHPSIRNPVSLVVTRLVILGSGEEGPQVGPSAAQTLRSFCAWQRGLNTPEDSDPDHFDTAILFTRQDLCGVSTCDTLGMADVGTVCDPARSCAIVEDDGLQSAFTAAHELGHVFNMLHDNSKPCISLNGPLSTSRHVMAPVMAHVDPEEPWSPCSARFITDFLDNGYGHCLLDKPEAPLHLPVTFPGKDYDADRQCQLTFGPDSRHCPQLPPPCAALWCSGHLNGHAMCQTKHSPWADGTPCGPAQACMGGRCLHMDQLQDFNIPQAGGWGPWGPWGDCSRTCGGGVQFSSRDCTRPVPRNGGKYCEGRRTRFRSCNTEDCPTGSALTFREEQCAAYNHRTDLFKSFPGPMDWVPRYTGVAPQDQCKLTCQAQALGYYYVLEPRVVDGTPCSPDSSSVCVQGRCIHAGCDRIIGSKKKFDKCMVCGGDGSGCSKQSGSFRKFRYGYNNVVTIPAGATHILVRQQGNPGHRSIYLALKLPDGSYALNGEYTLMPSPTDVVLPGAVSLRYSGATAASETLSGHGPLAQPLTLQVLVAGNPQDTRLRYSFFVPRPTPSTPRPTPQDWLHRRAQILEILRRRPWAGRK
Briefly: Inhibition of human ADAMTS4 using VQTVTWPDMELPLPRNITEGEARGSVILTVKPIFEVSPSPLKG peptide as substrate after 3 hrs by Alphascreen assay.

Series [20] deals with T1, A disintegrin and metalloproteinase with thrombospondin motifs 5. Briefly: Inhibition of human ADAMTS5 using VQTVTWPDMELPLPRNITEGEARGSVILTVKPIFEVSPSPLKG peptide as substrate after 3 hrs in the presence of 50% Lewis rat plasma by Alphascreen assay.
Series [21] deals with Matrix metalloproteinase-14 (Homo sapiens, UniProt P50281). Briefly: Inhibition of human MMP14 using Mca-PQGL-(3-[2, 4-dinitrophenyl]-L-2, 3-diaminopropionyl)-AR-OH as substrate after 2 to 4 hrs by fluorescence assay.
Series [22] addresses 72 kDa type IV collagenase (Homo sapiens, UniProt P08253). Briefly: Inhibition of human MMP2 using Mca-PQGL-(3-[2, 4-dinitrophenyl]-L-2, 3-diaminopropionyl)-AR-OH as substrate after 2 to 4 hrs by fluorescence assay.

Stromelysin-1, sequence (P08254 whole entry): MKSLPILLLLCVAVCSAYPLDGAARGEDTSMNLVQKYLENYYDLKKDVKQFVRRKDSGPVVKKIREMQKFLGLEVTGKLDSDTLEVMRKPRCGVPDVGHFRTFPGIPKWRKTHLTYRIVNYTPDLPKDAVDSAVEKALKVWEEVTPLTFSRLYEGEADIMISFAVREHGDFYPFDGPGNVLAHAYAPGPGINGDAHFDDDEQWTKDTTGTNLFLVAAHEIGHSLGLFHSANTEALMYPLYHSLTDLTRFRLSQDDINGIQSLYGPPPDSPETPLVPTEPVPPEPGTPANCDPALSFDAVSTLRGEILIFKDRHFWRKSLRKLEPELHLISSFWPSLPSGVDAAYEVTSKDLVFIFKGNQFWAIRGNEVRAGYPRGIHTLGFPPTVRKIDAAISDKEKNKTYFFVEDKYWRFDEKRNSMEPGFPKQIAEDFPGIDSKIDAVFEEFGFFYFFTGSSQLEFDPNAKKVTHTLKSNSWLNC
72 kDa type IV collagenase, sequence (P08253 whole entry): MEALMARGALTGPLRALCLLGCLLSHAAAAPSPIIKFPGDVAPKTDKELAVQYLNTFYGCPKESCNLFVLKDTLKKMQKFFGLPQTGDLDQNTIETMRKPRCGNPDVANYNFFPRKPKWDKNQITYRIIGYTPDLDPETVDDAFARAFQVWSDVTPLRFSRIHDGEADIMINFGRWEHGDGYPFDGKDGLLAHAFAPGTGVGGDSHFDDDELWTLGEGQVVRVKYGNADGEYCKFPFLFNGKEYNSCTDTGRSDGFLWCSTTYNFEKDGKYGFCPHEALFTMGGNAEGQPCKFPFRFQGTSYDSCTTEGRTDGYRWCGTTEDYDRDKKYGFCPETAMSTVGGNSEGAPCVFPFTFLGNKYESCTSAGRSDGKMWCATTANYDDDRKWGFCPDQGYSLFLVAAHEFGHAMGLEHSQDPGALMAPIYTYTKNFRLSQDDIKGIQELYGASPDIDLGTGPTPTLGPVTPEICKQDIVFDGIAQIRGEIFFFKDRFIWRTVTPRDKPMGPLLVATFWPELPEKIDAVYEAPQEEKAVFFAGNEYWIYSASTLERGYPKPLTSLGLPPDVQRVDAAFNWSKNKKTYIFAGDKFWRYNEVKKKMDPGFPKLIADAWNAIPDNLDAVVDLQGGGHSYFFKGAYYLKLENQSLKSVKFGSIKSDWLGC
Macrophage metalloelastase, sequence (P39900 whole entry): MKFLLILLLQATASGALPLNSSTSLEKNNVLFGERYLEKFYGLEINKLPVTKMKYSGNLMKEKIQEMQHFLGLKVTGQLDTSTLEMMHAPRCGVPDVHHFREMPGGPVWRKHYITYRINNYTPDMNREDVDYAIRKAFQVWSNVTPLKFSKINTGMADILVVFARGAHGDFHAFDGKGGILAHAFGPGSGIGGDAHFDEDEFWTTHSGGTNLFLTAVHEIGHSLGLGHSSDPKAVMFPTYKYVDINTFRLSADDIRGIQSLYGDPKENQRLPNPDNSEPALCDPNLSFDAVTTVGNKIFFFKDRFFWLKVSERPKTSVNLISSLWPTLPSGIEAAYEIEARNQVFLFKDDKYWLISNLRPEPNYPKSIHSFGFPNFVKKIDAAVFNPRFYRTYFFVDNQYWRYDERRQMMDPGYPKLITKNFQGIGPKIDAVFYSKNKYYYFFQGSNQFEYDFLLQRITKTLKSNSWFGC

As to `C[C@H](Cc1ccc(C(F)(F)F)cc1)C(=O)NC[C@@]1(C2CC2)NC(=O)NC1=O`, in the series on Rattus norvegicus [1], the Drug metabolism result is reported as “Metabolite_Notdetected”.

Usually IC50 stands for the point on the concentration scale where inhibition reaches its midpoint. Turning to `C[C@@]1(O)CCCN(S(=O)(=O)c2ccc(OCc3ccc(F)cc3Cl)cc2)[C@H]1C(=O)NO`, the IC50 in [2] is below 1 nM. In the series with Rattus norvegicus [1], the Drug metabolism result is “Metabolite_Notdetected”. In addition, the Activity in the series on Rattus norvegicus [3] is 50%.

By Cmax is commonly meant the peak of the concentration-time curve. Broadly, the half-life is how long it takes for the measured level to halve. Broadly, the bioavailability is dose-corrected exposure relative to a reference, in per cent. The AUC(0-t) is the area under the concentration-time curve up to a stated or last time point. For orientation: Tmax means the time from dosing to the highest level. As usually defined, the Vd is the apparent volume that relates the amount in the body to the concentration in plasma or blood. What is called clearance is the volume of plasma or blood freed of the substance per unit of time. As for `O=C1NC(=O)[C@](CNC(=O)[C@@H](Cc2ccc(C(F)(F)F)cc2)C2CC2)(C2CC2)N1`, the Cmax in series [4] amounted to 1600 nM; in series [6] it was 6600 nM. The half-life is 2.6 h in [5] and 1.5 h in [14]. Besides, the values for the concentration at 12 h in [7] and in series [9] were below 5 nM and 29 nM, respectively. The same compound registered a bioavailability in [8] of 100%. For the same compound, the AUC(0-t) at 24 h was determined as 1.3 µM·h in series [10] and 22 µM·h in series [13]. Moreover, the Drug metabolism entry with Rattus norvegicus [1] is “Metabolite_Notdetected”. Further, the Tmax in series [11] was found to be 0.5 h. Also, the Activity is 53% in the series with Rattus norvegicus [12], 52% in the series with Rattus norvegicus [3] and 41% in the series with Rattus norvegicus [15]. Also, the IC50 at Stromelysin-1 was above 100000 nM. This compound returned a Vd in [16] of 4.3 L/kg. The compound also returned a clearance in series [17] of 33 mL/min/kg.

With `O=C(CCc1ccc(C(F)(F)F)cc1)NC[C@@]1(C2CC2)NC(=O)NC1=O`, the IC50 stood at 5 nM in [2]; 320 nM against Collagenase 3; 5 nM in [18]; 4 nM in series [19]; 660 nM at Stromelysin-1; 52 nM in series [20]. The IC50 was determined as 3400 nM in [21] and 310 nM in series [22]. Further, in the series on Rattus norvegicus [1], the Drug metabolism entry is recorded as “Metabolite_Notdetected”.

With `O=C1NC(=O)[C@](CNC(=O)c2cc3cc(C(F)(F)F)ccc3o2)(C2CC2)N1`, in [2], the 50% inhibitory concentration (IC50) came out at 9 nM.

Turning to `CC(C)[C@H](Cc1ccc(C(F)(F)F)cc1)C(=O)NC[C@@]1(C2CC2)NC(=O)NC1=O`, the Drug metabolism result with Rattus norvegicus [1] is “Metabolite_Notdetected”.

With `CC[C@H](Cc1ccc(C(F)(F)F)cc1)C(=O)NC[C@@]1(C2CC2)NC(=O)NC1=O`, the Drug metabolism entry in the series on Rattus norvegicus [1] is given as “Metabolite_Notdetected”. This compound also had an IC50 in [22] of 3000 nM.

Consider `C[C@@H](Cc1ccc(C(F)(F)F)cc1)C(=O)NC[C@@]1(C2CC2)NC(=O)NC1=O`, for which the IC50 in series [2] worked out at 7 nM; against Collagenase 3, 340 nM; against Stromelysin-1, 2000 nM; in series [21] it was 1600 nM; in series [22] it was 280 nM. The Drug metabolism entry in the series on Rattus norvegicus [1] is given as “Metabolite_Notdetected”.

With `CC(C)(Cc1ccc(C(F)(F)F)cc1)C(=O)NC[C@@]1(C2CC2)NC(=O)NC1=O`, the Drug metabolism result with Rattus norvegicus [1] is on record as “Metabolite_Notdetected”.

Turning to `C[C@]1(CNC(=O)COc2ccc(Cl)cc2)NC(=O)NC1=O`, half-maximal inhibition in [2] (IC50) required 70 nM.

The record behind these values is ChEMBL document CHEMBL4011634 (J Med Chem, 2017).
